# According to ChEMBL document CHEMBL1129428 (J Med Chem, 1996):
# Experiments:
# Mus musculus [1] = test: Anticonvulsant activity after intraperitoneal injection into mice by using MES screen test after 0.5 hr; assay type: functional
# Mus musculus [2] = test: Anticonvulsant activity after intraperitoneal injection into mice measured in a maximal electroshock scree (MES) screen; assay type: functional
# Mus musculus [3] = test: Anticonvulsant activity after intraperitoneal injection into mice by using scPTZ screen after 0.5 hr; assay type: functional
# Mus musculus [4] = test: Toxicity after intraperitoneal injection into mice by using toxicity screen test after 0.5 hr; assay type: organism-based; details: in vivo, ip
# In short: (§1)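 Mice injected intraperitoneally at 30, 100 and 300 mg/kg and examined 0.5 and 4 h afterwards. Each entry is the minimum dose giving activity (MES protection, scPTZ protection, or rotorod failure for neurotoxicity) in half or more of the mice. Activity is called absent if nothing occurs at 300 mg/kg.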
# Mus musculus [5] = test: Compound was tested for toxicity after intraperitoneal injection into mice by using toxicity screen test after 4 hr; assay type: organism-based; details: in vivo, ip; in short: as §1
# Rattus norvegicus [6] = test: Compound was tested for anticonvulsant activity after Oral Administration into Rats by using MES screen test after 4h,dose 50 mg/kg; number of rats out of four which were protected; assay type: functional
# In short: (§2)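 Rats received the compound orally. […] Rats were tested in the MES screen at 0.25, 0.5, 1, 2 and 4 h. Each value is the number of rats protected out of 4. The test followed NINDS procedures.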
# Rattus norvegicus [7] = test: Compound was tested for anticonvulsant activity after Oral Administration into Rats by using MES screen test after 2h,dose 50 mg/kg; number of rats out of four which were protected; assay type: functional; in short: as §2
# Rattus norvegicus [8] = test: Compound was tested for anticonvulsant activity after Oral Administration into Rats by using MES screen test after 0.25h,dose 50 mg/kg; number of rats out of four which were protected; assay type: functional; in short: as §2
# Rattus norvegicus [9] = test: Compound was tested for anticonvulsant activity after Oral Administration into Rats by using MES screen test after 0.5h,dose 50 mg/kg; number of rats out of four which were protected; assay type: functional; in short: as §2
# Rattus norvegicus [10] = test: Compound was tested for anticonvulsant activity after Oral Administration into Rats by using MES screen test after 1h,dose 50 mg/kg; number of rats out of four which were protected; assay type: functional; in short: as §2
# Mus musculus [11] = test: Anticonvulsant activity after intraperitoneal injection into mice by using scPTZ screen test after 4 hr; assay type: functional
# Rattus norvegicus [12] = test: Compound was tested for anticonvulsant activity after Oral Administration into Rats by using MES screen test after 0.25h,dose 12.5 mg/kg; No activity was demonstarted; assay type: functional, organism-based; set-up: dose 12.5 mg/kg; in short: as §2
# Rattus norvegicus [13] = test: Compound was tested for anticonvulsant activity after Oral Administration into Rats by using MES screen test after 4h,dose 12.5 mg/kg; number of rats out of four which were protected; assay type: functional; in short: as §2
# Rattus norvegicus [14] = test: Anticonvulsant activity after oral administration into rats; assay type: functional; set-up: concentration or dose not given beside the values
# Rattus norvegicus [15] = test: Compound was tested for anticonvulsant activity after Oral Administration into Rats by using MES screen test after 1h,dose 12.5 mg/kg; number of rats out of four which were protected; assay type: functional; in short: as §2
# Rattus norvegicus [16] = test: Compound was tested for anticonvulsant activity after Oral Administration into Rats by using MES screen test after 2h,dose 12.5 mg/kg; number of rats out of four which were protected; assay type: functional; in short: as §2
# Rattus norvegicus [17] = test: Compound was tested for anticonvulsant activity after Oral Administration into Rats by using MES screen test after 0.5h,dose 12.5 mg/kg; No activity was demonstarted; assay type: functional, organism-based; set-up: dose 12.5 mg/kg; in short: as §2
# Rattus norvegicus [18] = test: Compound was tested for anticonvulsant activity after Oral Administration into Rats by using MES screen test after 1h,dose 12.5 mg/kg; No activity was demonstarted; assay type: functional, organism-based; set-up: dose 12.5 mg/kg; in short: as §2
# Rattus norvegicus [19] = test: Compound was tested for anticonvulsant activity after Oral Administration into Rats by using MES screen test after 0.25h,dose 12.5 mg/kg; number of rats out of four which were protected; assay type: functional; in short: as §2
# Mus musculus [20] = test: Compound was tested for anticonvulsant activity after intraperitoneal injection into mice by using MES screen test after 1 hr; assay type: functional; details: ip
# In short: (§3)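 Quantitative intraperitoneal mouse testing in the MES, scPTZ or rotorod neurotoxicity screens at the peak time given for each compound (0.25–2 h). ED50 or TD50 reported in mg/kg with 95% CI and slope (SE).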
# [21] = Compound was tested for toxicity after intraperitoneal injection into mice by using neurotoxicity screen test after 2 hr; assay type: organism-based; details: mouse, in vivo, ip; in short: as §3
# Rattus norvegicus [22] = test: Compound was tested for anticonvulsant activity after Oral Administration into rat by using MES screen test after 4 hr; assay type: functional
# In short: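 Rats dosed orally, typically at 50 mg/kg first, then mostly 12.5 mg/kg (some compounds at 30 mg/kg), and tested by maximal electroshock. Four rats per compound, scored at 0.25, 0.5, 1, 2 and 4 h as the number of rats protected out of 4.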
# Mus musculus [23] = test: Compound was tested for anticonvulsant activity after intraperitoneal injection into mice by using scPTZ screen test after 1 hr; assay type: functional; details: ip; in short: as §3
Compound,Dose (Mus musculus [1]),Dose (Mus musculus [2]),Dose (Mus musculus [3]),Dose (Mus musculus [4]),Dose (Mus musculus [5]),Dose (Mus musculus [11]),Activity (Rattus norvegicus [13]),Activity (Rattus norvegicus [14]),Activity (Rattus norvegicus [15]),Activity (Rattus norvegicus [16]),other results
NC(=O)N/N=C/c1ccc(Oc2ccc(Cl)cc2)cc1,30 mg/kg,30 mg/kg,30 mg/kg,300 mg/kg,30 mg/kg,–,–,–,–,–,Activity (Rattus norvegicus [6]): 4; Activity (Rattus norvegicus [7]): 4; Activity (Rattus norvegicus [8]): 4; Activity (Rattus norvegicus [9]): 4; Activity (Rattus norvegicus [10]): 4
CCCCCCCOc1ccc(Oc2ccc(/C=N/NC(N)=O)cc2)cc1,–,–,–,300 mg/kg,–,–,–,–,–,–,–
NC(=O)N/N=C/c1ccc(Oc2ccc(I)cc2)cc1,30 mg/kg,30 mg/kg,100 mg/kg,300 mg/kg,100 mg/kg,300 mg/kg,–,–,–,–,Activity (Rattus norvegicus [6]): 4; Activity (Rattus norvegicus [7]): 4; Activity (Rattus norvegicus [8]): 3; Activity (Rattus norvegicus [9]): 4; Activity (Rattus norvegicus [10]): 4
N=C(S)N/N=C/c1ccc(Sc2ccc(F)cc2)cc1,100 mg/kg,100 mg/kg,100 mg/kg,–,100 mg/kg,100 mg/kg,1,1,2,1,Activity (Rattus norvegicus [12]): No activity
NC(=O)N/N=C/c1ccc(Oc2ccc(F)cc2Br)cc1,100 mg/kg,100 mg/kg,300 mg/kg,300 mg/kg,300 mg/kg,–,–,–,–,–,Activity (Rattus norvegicus [6]): 4; Activity (Rattus norvegicus [7]): 4; Activity (Rattus norvegicus [8]): 4; Activity (Rattus norvegicus [9]): 4; Activity (Rattus norvegicus [10]): 4
NC(=O)N/N=C/c1ccc(Oc2ccccc2Cl)cc1,30 mg/kg,30 mg/kg,100 mg/kg,300 mg/kg,–,300 mg/kg,–,–,–,–,Activity (Rattus norvegicus [6]): 4; Activity (Rattus norvegicus [7]): 4; Activity (Rattus norvegicus [8]): 3; Activity (Rattus norvegicus [9]): 4; Activity (Rattus norvegicus [10]): 4
CCCCc1ccc(Oc2ccc(/C=N/NC(N)=O)cc2)cc1,300 mg/kg,100 mg/kg,–,–,300 mg/kg,–,2,–,–,1,Activity (Rattus norvegicus [12]): No activity; Activity (Rattus norvegicus [17]): No activity; Activity (Rattus norvegicus [18]): No activity
C/C(=N/NC(N)=O)c1ccc(Sc2ccc(C)cc2)cc1,100 mg/kg,100 mg/kg,100 mg/kg,–,–,–,4,–,–,3,Activity (Rattus norvegicus [12]): No activity; Activity (Rattus norvegicus [17]): No activity; Activity (Rattus norvegicus [18]): No activity
CC/C(=N/NC(N)=O)c1ccccc1Oc1ccc(Br)cc1,–,–,–,–,300 mg/kg,–,–,–,–,–,–
C/C(=N/NC(N)=O)c1ccccc1Oc1ccccc1,300 mg/kg,–,300 mg/kg,300 mg/kg,–,–,–,–,–,–,–
Cc1cc(Oc2ccc(/C=N/NC(N)=O)cc2)ccc1F,30 mg/kg,30 mg/kg,–,300 mg/kg,–,–,4,4,4,4,Activity (Rattus norvegicus [19]): 2
NC(=O)N/N=C/c1ccc(Oc2ccc(F)cc2F)cc1,30 mg/kg,30 mg/kg,100 mg/kg,–,–,–,–,–,–,–,Activity (Rattus norvegicus [6]): 4; Activity (Rattus norvegicus [7]): 4; Activity (Rattus norvegicus [8]): 3; Activity (Rattus norvegicus [9]): 4; Activity (Rattus norvegicus [10]): 4
N=C(S)N/N=C/c1ccc(Oc2ccc(F)cc2)cc1,30 mg/kg,30 mg/kg,30 mg/kg,100 mg/kg,30 mg/kg,30 mg/kg,1,2,2,3,Activity (Rattus norvegicus [12]): No activity
NC(=O)N/N=C\c1ccc(Oc2cccc(F)c2F)cc1,100 mg/kg,100 mg/kg,300 mg/kg,–,–,–,4,3,4,4,ED50 (Mus musculus [20]): 45.8 mg/kg; TD50 at 2 h [21]: 293 mg/kg; Activity (Rattus norvegicus [12]): No activity; ED50 (Rattus norvegicus [22]): 6.15 mg/kg; ED50 (Mus musculus [23]): > 350 mg/kg
Cc1cc(I)ccc1Oc1ccc(/C=N/NC(N)=O)cc1,30 mg/kg,30 mg/kg,–,300 mg/kg,100 mg/kg,–,4,4,4,4,Activity (Rattus norvegicus [19]): 2
NC(=O)N/N=C\c1ccc(S(=O)(=O)c2ccccc2)cc1,–,300 mg/kg,–,–,–,–,–,–,–,–,–
Cc1cc(Oc2ccc(/C=N/NC(N)=O)cc2)ccc1Cl,30 mg/kg,30 mg/kg,300 mg/kg,300 mg/kg,100 mg/kg,–,4,4,4,4,Activity (Rattus norvegicus [19]): 1
C/C(=N/NC(N)=O)c1ccccc1Oc1ccc(Br)cc1,–,–,–,300 mg/kg,–,–,–,–,–,–,–
NC(=O)C(=O)N/N=C/c1ccc(Oc2ccc(F)cc2)cc1,–,–,–,300 mg/kg,300 mg/kg,–,–,–,–,–,–
NC(=O)N/N=C\c1ccc(Oc2cccc(F)c2)cc1,30 mg/kg,300 mg/kg,100 mg/kg,300 mg/kg,300 mg/kg,–,–,–,–,–,Activity (Rattus norvegicus [6]): 4; Activity (Rattus norvegicus [7]): 4; Activity (Rattus norvegicus [8]): 4; Activity (Rattus norvegicus [9]): 4; Activity (Rattus norvegicus [10]): 4
C/C(=N/NC(N)=O)c1ccccc1Oc1ccc(Cl)cc1,300 mg/kg,300 mg/kg,300 mg/kg,300 mg/kg,300 mg/kg,300 mg/kg,–,–,–,–,–
NC(=O)N/N=C/c1ccc(Oc2ccc3ccccc3c2)cc1,100 mg/kg,100 mg/kg,–,–,–,300 mg/kg,4,–,3,4,Activity (Rattus norvegicus [19]): 1; Activity (Rattus norvegicus [17]): No activity
Cc1ccc(Oc2ccc(/C=N/NC(N)=O)cc2)cc1C,100 mg/kg,30 mg/kg,300 mg/kg,–,300 mg/kg,–,4,2,4,4,Activity (Rattus norvegicus [12]): No activity
CC/C(=N/NC(N)=O)c1ccccc1Oc1ccc(Cl)cc1,300 mg/kg,300 mg/kg,–,–,–,–,–,–,–,–,–
Cc1cc(Cl)ccc1Oc1ccc(/C=N/NC(N)=O)cc1,30 mg/kg,30 mg/kg,30 mg/kg,300 mg/kg,100 mg/kg,30 mg/kg,4,3,4,4,Activity (Rattus norvegicus [12]): No activity
CCCc1ccccc1Oc1ccc(/C=N/NC(N)=O)cc1,100 mg/kg,30 mg/kg,–,300 mg/kg,–,–,4,3,4,4,Activity (Rattus norvegicus [19]): 3
CCCCCCCCc1ccc(Oc2ccc(/C=N/NC(N)=O)cc2)cc1,–,300 mg/kg,–,–,–,–,–,–,–,–,–
O=CN/N=C/c1ccc(Oc2ccc(F)cc2)cc1,300 mg/kg,300 mg/kg,–,–,300 mg/kg,300 mg/kg,–,–,–,–,–
N#Cc1ccc(Oc2ccc(/C=N\NC(N)=O)cc2)cc1,30 mg/kg,30 mg/kg,30 mg/kg,300 mg/kg,100 mg/kg,30 mg/kg,4,4,4,4,Activity (Rattus norvegicus [19]): 2
